Results from ChEMBL document CHEMBL3272092, “Synthesis and antihypertensive activity of 5-thio-2-pyridinecarboxylic acid derivatives” (J Med Chem, 1978).
The source made the active and inactive calls. No cut-off for these calls is given here.

Key:
[1] = system: Rattus norvegicus; assay: Antihypertensive activity in spontaneous hypertensive rat model assessed as decrease in blood pressure at 100 mg/kg, po administered for 2 to 4 days measured on day 2 to day 4; assay type: functional
Procedure, shortened: (§1)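 SHR, 4–6 per drug, were dosed daily by gavage for 2 or 4 consecutive days in 3% cornstarch, 5% PEG-400 and 1 drop Tween 80 per mL. After 1 h acclimation, systolic pressure was read by tail-cuff (inflated to 250 mmHg, then lowered; pulse reemergence), at least three readings, at 1, 2, 3 and 24 h post-dose. The peak fall is scored: +, <20 mm up to >80 mm.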

[2] = system: Canis familiaris; assay: Antihypertensive activity in unanesthetized renal hypertensive Mongrel dog model assessed as change in mean blood pressure at 60 mg/kg, po qd measured on day 1; assay type: functional, Canis lupus familiaris
Procedure, shortened: (§2)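 Conscious renal hypertensive dogs. Blood pressure recorded through a hypodermic needle and tubing to a pressure transducer; heart rate counted by hand. Solid drug given orally once daily in gelatin capsule. Pressures read at 1.5, 3, 6 and 24 h after each dose; maximum changes in pressure and heart rate over each daily session reported.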

[3] = system: Canis familiaris; assay: Antihypertensive activity in unanesthetized renal hypertensive Mongrel dog model assessed as change in mean blood pressure at 60 mg/kg, po qd measured on day 2; assay type: functional, Canis lupus familiaris; procedure, shortened: as §2
[4] = system: Canis familiaris; assay: Antihypertensive activity in unanesthetized renal hypertensive Mongrel dog model assessed as change in mean blood pressure at 60 mg/kg, po qd measured on day 3; assay type: functional, Canis lupus familiaris; procedure, shortened: as §2
[5] = system: Canis familiaris; assay: Toxicity in unanesthetized renal hypertensive Mongrel dog model assessed as change in heart rate at 60 mg/kg, po qd measured on day 1; assay type: organism-based, Canis lupus familiaris; set-up: dose 60 mg/kg, route oral; conditions: in vivo; procedure, shortened: as §2
[6] = system: Canis familiaris; assay: Toxicity in unanesthetized renal hypertensive Mongrel dog model assessed as change in heart rate at 60 mg/kg, po qd measured on day 2; assay type: organism-based, Canis lupus familiaris; set-up: dose 60 mg/kg, route oral; conditions: in vivo; procedure, shortened: as §2
[7] = system: Canis familiaris; assay: Toxicity in unanesthetized renal hypertensive Mongrel dog model assessed as change in heart rate at 60 mg/kg, po qd measured on day 3; assay type: organism-based, Canis lupus familiaris; set-up: dose 60 mg/kg, route oral; conditions: in vivo; procedure, shortened: as §2
[8] = system: Squirrel monkey; assay: Antihypertensive activity in normotensive squirrel monkey model assessed as decrease in systolic blood pressure at 30 mg/kg, po qd measured on day 1 by sphygmomanometry; assay type: functional, Saimiri sciureus, Artery
Procedure, shortened: (§3)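 Squirrel monkeys of either sex restrained in primate chairs, tails warmed by infrared lamp. Systolic pressure taken indirectly by tail-base occlusion cuff with pulse transducer; heart rate counted by hand from the pressure trace. Daily gavage of a suspension in 3% cornstarch, 5% PEG-400 and 1 drop Tween 80 per 10 mL. Read at 1.5, 3, 5 and 24 h; peak change per dose; paired t test.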

[9] = system: Squirrel monkey; assay: Antihypertensive activity in normotensive squirrel monkey model assessed as decrease in systolic blood pressure at 100 mg/kg, po qd measured on day 2 by sphygmomanometry; assay type: functional, Saimiri sciureus, Artery
Procedure, shortened: (§4)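 Restrained squirrel monkeys of either sex with tails warmed by infrared lamp. Systolic pressure was measured indirectly with a tail-base occlusion cuff and pulse transducer. Doses were given daily by gavage as a suspension in 3% cornstarch, 5% PEG-400 and 1 drop Tween 80 per 10 mL. Readings were taken 1.5, 3, 5 and 24 h post-dose. Values are the peak change after each dose, analysed by paired t test.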

[10] = system: Squirrel monkey; assay: Toxicity in normotensive squirrel monkey model assessed as change in heart rate at 30 mg/kg, po qd measured on day 1; assay type: organism-based, Saimiri sciureus; set-up: dose 30 mg/kg, route oral; conditions: in vivo; procedure, shortened: as §3
[11] = system: Squirrel monkey; assay: Toxicity in normotensive squirrel monkey model assessed as change in heart rate at 100 mg/kg, po qd measured on day 2; assay type: organism-based, Saimiri sciureus; set-up: dose 100 mg/kg, route oral; conditions: in vivo
Procedure, shortened: (§5)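 Heart rate in restrained, tail-warmed squirrel monkeys was counted manually from the tail-cuff pressure record. Daily gavage used a suspension in 3% cornstarch, 5% PEG-400 and 1 drop Tween 80 per 10 mL. Monitoring was at 1.5, 3, 5 and 24 h after each dose, and the peak change per administration is reported. Paired t test.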

[12] = system: Canis familiaris; assay: Toxicity in unanesthetized renal hypertensive Mongrel dog model assessed as emesis at 60 mg/kg, po qd measured on day 1 to 4; assay type: organism-based, Canis lupus familiaris; set-up: dose 60 mg/kg, route oral; conditions: in vivo
[13] = system: Squirrel monkey; assay: Toxicity in normotensive squirrel monkey model assessed as emesis at 30 mg/kg, po qd measured on day 1; assay type: organism-based, Saimiri sciureus; set-up: dose 30 mg/kg, route oral; conditions: in vivo
[14] = system: Squirrel monkey; assay: Toxicity in normotensive squirrel monkey model assessed as emesis at 100 mg/kg, po qd measured on day 2; assay type: organism-based, Saimiri sciureus; set-up: dose 100 mg/kg, route oral; conditions: in vivo
[15] = system: Rattus norvegicus; assay: Toxicity in spontaneous hypertensive rat model assessed as effect on heart rate at 100 mg/kg, po administered for 2 to 4 days; assay type: organism-based; set-up: dose 100 mg/kg, route oral; conditions: in vivo
Procedure, shortened: (§6)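 Heart rate in SHR was counted from tail-cuff pressure pulses after 1 h acclimation. Rats (4–6 per drug) were gavaged daily for 2 or 4 days at 100 mg/kg (sometimes 200 mg/kg) in 3% cornstarch, 5% PEG-400 and 1 drop Tween 80 per mL. Recordings were at 1, 2, 3 and 24 h after each dose.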

[16] = system: Rattus norvegicus; assay: Antihypertensive activity in spontaneous hypertensive rat model assessed as decrease in blood pressure at 200 mg/kg, po administered for 2 to 4 days measured on day 2 to day 4; assay type: functional; procedure, shortened: as §1
[17] = system: Rattus norvegicus; assay: Toxicity in spontaneous hypertensive rat model assessed as bradycardia at 200 mg/kg, po administered for 2 to 4 days; assay type: organism-based; set-up: dose 200 mg/kg, route oral; conditions: in vivo; procedure, shortened: as §6
[18] = system: Canis familiaris; assay: Antihypertensive activity in unanesthetized renal hypertensive Mongrel dog model assessed as change in mean blood pressure at 30 mg/kg, po qd measured on day 1; assay type: functional, Canis lupus familiaris
Procedure, shortened: (§7)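 Unanesthetized renal hypertensive dogs. Arterial pressure was recorded via a hypodermic needle and polyethylene tubing to a pressure transducer. Drug was given orally once daily as solid in a gelatin capsule. Pressure was determined 1.5, 3, 6 and 24 h after each dose, and the maximum change over each daily monitored session is reported.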

[19] = system: Canis familiaris; assay: Antihypertensive activity in unanesthetized renal hypertensive Mongrel dog model assessed as change in mean blood pressure at 30 mg/kg, po qd measured on day 2; assay type: functional, Canis lupus familiaris; procedure, shortened: as §7
[20] = system: Canis familiaris; assay: Antihypertensive activity in unanesthetized renal hypertensive Mongrel dog model assessed as change in mean blood pressure at 30 mg/kg, po qd measured on day 3; assay type: functional, Canis lupus familiaris; procedure, shortened: as §7
[21] = system: Canis familiaris; assay: Toxicity in unanesthetized renal hypertensive Mongrel dog model assessed as change in heart rate at 30 mg/kg, po qd measured on day 1; assay type: organism-based, Canis lupus familiaris; set-up: dose 30 mg/kg, route oral; conditions: in vivo
Procedure, shortened: (§8)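 Heart rate in unanesthetized renal hypertensive dogs was counted manually from the transducer-recorded arterial pressure trace. Oral dosing was once daily as solid in a gelatin capsule. Readings were at 1.5, 3, 6 and 24 h post-dose, and the maximum change per daily session is reported.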

[22] = system: Canis familiaris; assay: Toxicity in unanesthetized renal hypertensive Mongrel dog model assessed as change in heart rate at 30 mg/kg, po qd measured on day 2; assay type: organism-based, Canis lupus familiaris; set-up: dose 30 mg/kg, route oral; conditions: in vivo; procedure, shortened: as §8
[23] = system: Canis familiaris; assay: Toxicity in unanesthetized renal hypertensive Mongrel dog model assessed as change in heart rate at 30 mg/kg, po qd measured on day 3; assay type: organism-based, Canis lupus familiaris; set-up: dose 30 mg/kg, route oral; conditions: in vivo; procedure, shortened: as §8
[24] = system: Squirrel monkey; assay: Antihypertensive activity in normotensive squirrel monkey model assessed as decrease in systolic blood pressure at 100 mg/kg, po qd measured on day 1 by sphygmomanometry; assay type: functional, Saimiri sciureus, Artery; procedure, shortened: as §4
[25] = system: Squirrel monkey; assay: Antihypertensive activity in normotensive squirrel monkey model assessed as decrease in systolic blood pressure at 100 mg/kg, po qd measured on day 3 by sphygmomanometry; assay type: functional, Saimiri sciureus, Artery; procedure, shortened: as §4
[26] = system: Squirrel monkey; assay: Toxicity in normotensive squirrel monkey model assessed as change in heart rate at 100 mg/kg, po qd measured on day 1; assay type: organism-based, Saimiri sciureus; set-up: dose 100 mg/kg, route oral; conditions: in vivo; procedure, shortened: as §5
[27] = system: Squirrel monkey; assay: Toxicity in normotensive squirrel monkey model assessed as change in heart rate at 100 mg/kg, po qd measured on day 3; assay type: organism-based, Saimiri sciureus; set-up: dose 100 mg/kg, route oral; conditions: in vivo; procedure, shortened: as §5
[28] = system: Squirrel monkey; assay: Toxicity in normotensive squirrel monkey model at 100 mg/kg, po qd measured on day 3; assay type: organism-based, Saimiri sciureus; set-up: dose 100 mg/kg, route oral; conditions: in vivo
[29] = system: Canis familiaris; assay: Toxicity in unanesthetized renal hypertensive Mongrel dog model assessed as emesis at 30 mg/kg, po qd measured on day 1 to 4; assay type: organism-based, Canis lupus familiaris; set-up: dose 30 mg/kg, route oral; conditions: in vivo

COc1cccc(C[S+]([O-])c2ccc(C(=O)O)nc2)c1 (stereo not drawn)
Activity [1]: <20 mmHg

CCCCc1ccc(C(=O)O)nc1 [FUSARIC ACID]
Activity [1]: >60 mmHg | Activity [2]: -50 mmHg | Activity [3]: -45 mmHg | Activity [4]: -30 mmHg | Activity [5]: 32 bpm | Activity [6]: 35 bpm | Activity [7]: 33 bpm | Activity [8]: -28 mmHg | Activity [9]: -53 mmHg | Activity [10]: -20 bpm | Activity [11]: 10 bpm | Activity [12]: Toxic | Activity [13]: Non-toxic | Activity [14]: Non-toxic

O=C(O)c1ccc(SCc2ccccc2)cn1
Activity [1]: >40 mmHg

CCCCS(=O)(=O)c1ccc(C(=O)O)nc1
Activity [1]: inactive

O=C([O-])c1ccc(SCc2c(Cl)cccc2Cl)cn1.[Na+]
Activity [1]: <20 mmHg

O=C(O)c1ccc(SCc2ccc(Cl)cc2)cn1
Activity [1]: >40 mmHg

O=C(O)c1ccc(SCCCc2ccccc2)cn1
Activity [1]: >20 mmHg

COc1ccc(CSc2ccc(C(=O)[O-])nc2)cc1.[Na+]
Activity [1]: <20 mmHg

CC(c1cccc(C(F)(F)F)c1)[S+]([O-])c1ccc(C(=O)O)nc1 (stereo not drawn)
Activity [1]: >20 mmHg

O=C([O-])c1ccc([S+]([O-])Cc2ccc(Cl)cc2Cl)cn1.[Na+] (stereo not drawn)
Activity [1]: >20 mmHg

O=C([O-])c1ccc(SCc2ccc(F)cc2)cn1.[Na+]
Activity [1]: >20 mmHg

CCCCSc1ccc(C(=O)O)nc1
Activity [1]: >20 mmHg | Activity [15]: Non-toxic

O=C([O-])c1ccc([S+]([O-])CCCc2ccccc2)cn1.[Na+] (stereo not drawn)
Activity [1]: <20 mmHg

O=C(O)c1ccc([S+]([O-])Cc2ccc(Cl)cc2)cn1 (stereo not drawn)
Activity [1]: >20 mmHg

COc1ccc(C[S+]([O-])c2ccc(C(=O)O)nc2)cc1 (stereo not drawn)
Activity [1]: >20 mmHg

O=C(O)c1ccc(SCc2cccc(C(F)(F)F)c2)cn1
Activity [1]: >40 mmHg | Activity [16]: >80 mmHg | Activity [17]: Toxic | Activity [18]: 12 mmHg | Activity [19]: 22 mmHg | Activity [20]: 24 mmHg | Activity [21]: 5 bpm | Activity [22]: 9 bpm | Activity [23]: -12 bpm | Activity [9]: -25 mmHg | Activity [24]: -27 mmHg | Activity [25]: -25 mmHg | Activity [11]: -26 bpm | Activity [26]: -40 bpm | Activity [27]: -20 bpm | Activity [28]: Toxic | Activity [29]: Non-toxic

O=C(O)c1ccc(SCCCCl)cn1
Activity [1]: >20 mmHg

O=C(O)c1ccc(SCc2cccc(Cl)c2)cn1
Activity [1]: >40 mmHg
